S1P3 ag: S1P3 (human) receptor agonism. Q99500. S1P3 NFAT-BLA reporter cells, FRET ratio; relative to 1 µM S1P, basal subtracted. activation, % at 4.5 µM. 0.1% of 60,000 active. AID 373;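 active means activation above the screen-wide mean plus 3 SD, cut at about 4.5% in these data, passing the limit was not always enough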
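Assay system: CHO cells stably expressing human S1P3, Gα16 and NFAT-β-lactamase reporter. Timing: overnight plating, 4 h compound 37 °C, 2 h substrate RT. Signal: β-lactamase FRET emission ratio 460/535 nm. Measure: percent activation versus median 1 µM S1P response, basal-subtracted, per plate. Repeats: primary screen single test, confirmation screen in triplicate.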
HTR1E antagonist: 5-HT1E (human) receptor antagonism; inhibition, % at 6 µM; AID 571; CHO 5-HT1E Ga15 NFAT-bla reporter, FRET, antagonist; 0.99% of 65,000 active;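 active means inhibition above a set limit, the mean inhibition across every tested compound plus 3 SD, cut at about 29% in these data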;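 further: signal is the 460 over 535 nm emission ratio of beta-lactamase substrate; 0% = agonist plus DMSO wells and 100% = wells without agonist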
Target sequence (P28566 whole entry, looked up): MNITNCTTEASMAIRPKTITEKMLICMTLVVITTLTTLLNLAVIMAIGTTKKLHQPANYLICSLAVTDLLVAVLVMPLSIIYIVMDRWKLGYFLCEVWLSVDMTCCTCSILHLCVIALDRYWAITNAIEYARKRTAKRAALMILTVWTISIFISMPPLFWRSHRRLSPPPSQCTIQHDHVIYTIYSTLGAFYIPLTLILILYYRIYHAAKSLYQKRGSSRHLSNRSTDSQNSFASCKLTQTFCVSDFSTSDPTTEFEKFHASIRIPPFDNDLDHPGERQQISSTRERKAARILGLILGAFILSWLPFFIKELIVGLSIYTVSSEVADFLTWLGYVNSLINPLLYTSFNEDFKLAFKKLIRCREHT
5HT1a antag: blocks the human serotonin 5-HT1a receptor; P08908; CHO 5-HT1a Ga15 NFAT-bla reporter, antagonist mode; inhibition, % at 10 µM; 0.68% of 62,000 active; AID 612;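 active means inhibition above the mean of all tested compounds plus 3 SD, cut at about 43% in these data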;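 further: receptor stimulated by 5-CT agonist at 100 nM near EC80; beta-lactamase reporter measured by ratiometric fluorescence of a cleavable substrate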
HTR1E agonist: agonists of human 5-HT1E serotonin receptor. activation, % at 6 µM. P28566. CHO 5-HT1E Ga15 NFAT-bla reporter, FRET; 0% DMSO wells, 100% control agonist wells. AID 574. 0.69% of 65,000 active;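 active means activation above a set limit, the screen-wide mean activation plus 3 SD, cut at about 8.5% in these data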;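 further: 100% = positive control agonist at 1 µM giving full maximal response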
HTR1A agonist: activates the human 5-HT1a serotonin receptor; CHO 5-HT1a Ga15 NFAT-bla reporter, FRET ratio; 0% basal, 100% maximal reference agonist; activation, % at 10 µM; 0.56% of 65,000 active; AID 567;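 active means activation above the screen-wide mean activation plus 3 SD, cut at about 19% in these data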;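 further: 0% = DMSO wells and 100% = 5-CT at EC100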
An asterisk follows results filed as active; nt = not tested or not shown. Compounds with a hit are over-represented: about 2.6% of the library has one in this group of screens.

SMILES | S1P3 ag | HTR1E antagonist | 5HT1a antag | HTR1E agonist | HTR1A agonist
Cc1ccc2nc3c(cc(C(N)=S)c(=N)n3CCCOC(C)C)c(=O)n2c1 | -1 | 0 | -13 | 2 | -1
CC(=O)N(Cc1ccc2c(c1)OCO2)C1CC(=O)N(CCc2ccccc2)C1=O (stereo not given) | -2 | -6 | -6 | 0 | -3
Cn1nnnc1SCCOc1ccc(C#N)cc1 | -1 | 9 | -8 | 0 | -1
CCOC(=O)NC(=O)CSc1nc2ccc(OCC)cc2[nH]1 | -1 | -8 | -9 | 0 | -1
CCNc1nc(N)c(C(=O)c2ccc(Cl)s2)s1 | -2 | 23 | 56* | 0 | 1
O=C1N(CN2CCN(c3cccc(Cl)c3)CC2)c2ccccc2C12OCCCO2 | 2 | 7 | 10 | 24* | 2
CCCCn1c(=N)n(CC(O)COc2ccccc2)c2ccccc21 (stereo not given) | -1 | 17 | 54* | -1 | -4
COc1ccccc1OCCn1c(C(C)O)nc2ccccc21 (stereo not given) | 0 | 9 | 2 | 0 | -2
CCOC(=O)c1[nH]c2c(c1C)C(=O)CC(c1ccco1)C2 (stereo not given) | -1 | 74* | 53* | 0 | -1
COc1ccccc1N1CCN(CC(=O)Nc2cc(F)ccc2C)CC1 | nt | -10 | 43* | -1 | 0
O=C(Nc1nc2ccccc2n1Cc1ccccc1)c1ccco1 | -1 | -7 | 60* | 0 | -2
Cc1cc(C(=O)COc2ncnc3sccc23)c(C)n1C1CC1 | 0 | -7 | -6 | 0 | 19*
O=C(NCCc1ccccc1)C1CCCN(S(=O)(=O)c2cccs2)C1 (stereo not given) | 1 | -16 | -10 | 1 | 1
CN(C)/C=C1\C(=O)c2ccc(N(C)C)nc2CC1c1ccccc1 (stereo not given) | 10 | -22 | -122 | 25* | 99*
COc1cccc(C2C=C(c3cccs3)Nc3ncnn32)c1OC (stereo not given) | -1 | 30* | 26 | 0 | -4
CCCN1Cc2cccc(C(=O)Nc3ccc(N4CCN(CC)CC4)cc3)c2C1=O | 0 | 15 | -5 | 0 | 0
Cc1oc2nc(SCC(=O)N3CCCCC3)nc(N)c2c1C | 1 | -2 | -7 | 0 | 1
COc1ccc2nc3oc(C(=O)N4CCCCC4)cc3cc2c1 | -1 | 0 | -9 | 1 | 0
CCn1c(=N)n(CC(O)COc2cccc(C)c2)c2ccccc21 (stereo not given) | 0 | -5 | 12 | 0 | 0
O=C(CCCN1CCC(c2ccccc2)C1)c1ccc2c(c1)OCCO2 (stereo not given) | 0 | -1 | 82* | 8 | 6
O=C1c2[nH]nc(-c3ccccc3O)c2C(c2ccccc2)N1Cc1ccco1 (stereo not given) | -2 | -8 | 44* | 0 | 2
CCCn1c(C)nc2c(c1=O)c1nc3ccccc3nc1n2-c1ccc2c(c1)OCCO2 | -2 | 3 | -5 | -1 | -2
CCOC(=O)c1nn(-c2ccc(OC)cc2)c(=O)c2c(NC(=O)c3ccco3)scc12 | -1 | 9 | -1 | -2 | -3
Cn1c(=O)cc(OCCCC(=O)NCCN2CCN(c3ccccc3F)CC2)c2ccccc21 | 0 | -1 | 23 | 0 | 0

Source: PubChem
